Experiments:
[1] = test system: MDA-MB-231; assay: Inhibition of MDA-MB-231 cell proliferation (mean of two experiments); format: functional, cell-based, Homo sapiens
Procedure, shortened: (§1)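 Cells were seeded at 1500 per well and held 24 h at 37 °C. They were then exposed for 48 h to a range of compound concentrations in RPMI-1640 with 10% FBS at 37 °C and 5% CO2. Staining used 0.5 mg/mL methylene blue for 30 min at room temperature. Dye was dissolved in 3% aqueous HCl and absorbance read at 660 nm. EC50 values are means of at least two experiments.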

[2] = test system: NCI-H460; assay: Inhibition of NCI-H460 cell proliferation (mean); format: functional, cell-based; details: Homo sapiens; procedure, shortened: as §1
[3] = Stability (mean % remaining) in human plasma after incubation at 37 °C for 24h; format: ADME, cell-free; details: read-out: %R
Procedure, shortened: (§2)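 Compounds were incubated in human plasma with sampling at 0, 2, 4, 8 and 24 h. The percentage of intact compound remaining was measured at each point. Values are means of at least three experiments.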

[4] = test system: T47D; assay: Inhibition of T-47D cell proliferation (mean of two experiments); format: functional, cell-based; details: Homo sapiens; procedure, shortened: as §1
[5] = test system: DLD-1; assay: Inhibition of DLD-1 cell proliferation (mean); format: functional, cell-based; details: Homo sapiens; procedure, shortened: as §1
[6] = Stability (mean % remaining) in human plasma after incubation at 37 °C for 8h; format: ADME, cell-free; details: read-out: %R; procedure, shortened: as §2
[7] = test system: PC-3; assay: Inhibition of PC-3 cell proliferation (mean); format: functional, cell-based; details: Homo sapiens; procedure, shortened: as §1
[8] = test system: A498; assay: Inhibition of A498 cell proliferation (mean); format: functional, cell-based; details: Homo sapiens; procedure, shortened: as §1
[9] = Stability (mean % remaining) in human plasma after incubation at 37 °C for 0h; format: ADME; details: read-out: %R; procedure, shortened: as §2
[10] = test system: HCT-116; assay: Inhibition of HCT116 cell proliferation (mean); format: functional, cell-based; details: Homo sapiens; procedure, shortened: as §1
[11] = Stability (mean % remaining) in human plasma after incubation at 37 °C for 2h; format: ADME, cell-free; details: read-out: %R; procedure, shortened: as §2
[12] = test system: Malme-3M; assay: Inhibition of MALME-3M cell proliferation (mean); format: functional, cell-based; details: Homo sapiens; procedure, shortened: as §1
[13] = Stability (mean % remaining) in human plasma after incubation at 37 °C for 4h; format: ADME, cell-free; details: read-out: %R; procedure, shortened: as §2
[14] = target: Histone deacetylase 1 (Homo sapiens, UniProt Q13547); assay: Inhibition of HDAC1
Chain of Histone deacetylase 1 (Q13547 whole entry): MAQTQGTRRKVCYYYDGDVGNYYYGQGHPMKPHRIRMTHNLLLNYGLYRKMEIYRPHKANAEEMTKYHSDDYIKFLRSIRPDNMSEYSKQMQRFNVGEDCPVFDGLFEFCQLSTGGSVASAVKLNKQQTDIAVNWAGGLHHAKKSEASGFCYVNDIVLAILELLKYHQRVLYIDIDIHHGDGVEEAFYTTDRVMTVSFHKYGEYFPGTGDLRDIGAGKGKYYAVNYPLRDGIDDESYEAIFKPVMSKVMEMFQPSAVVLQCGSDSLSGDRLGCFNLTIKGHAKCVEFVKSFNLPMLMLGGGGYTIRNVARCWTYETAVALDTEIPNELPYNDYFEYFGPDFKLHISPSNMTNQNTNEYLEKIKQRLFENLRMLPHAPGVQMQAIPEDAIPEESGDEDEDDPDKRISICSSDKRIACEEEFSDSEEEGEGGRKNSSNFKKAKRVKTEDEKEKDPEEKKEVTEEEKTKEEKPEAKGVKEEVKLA

Compound	EC50 ([1]; Homo sapiens, MDA-MB-231)	EC50 [2]	remaining at 24 h [3]	EC50 [4]	EC50 [5]	remaining at 8 h [6]	EC50 [7]	EC50 [8]	remaining at 0 h [9]	EC50 [10]	remaining at 2 h [11]	EC50 [12]	remaining at 4 h [13]	IC50 [14]	EC50 ([1]; mda-mb-231)
O=C(CCCCCCSC(=O)C(Cc1ccccc1)Cc1ccccc1)Nc1nc(-c2ccccc2)cs1	> 20 µM	> 20 µM	–	–	–	–	–	–	–	–	–	–	–	–	–
CC(C)C(=O)SCCCCCCC(=O)Nc1nc(-c2ccccc2)cs1	4.4 µM	2.1 µM	49%	8.3 µM	2.3 µM	63%	9.5 µM	6.8 µM	100%	1.3 µM	86%	4.3 µM	71%	–	–
C[C@@H](Cc1ccccc1)C(=O)SCCCCCCC(=O)Nc1nc(-c2ccccc2)cs1	4 µM	3 µM	–	–	–	–	4.4 µM	–	–	0.62 µM	–	–	–	–	–
O=C(CCCCCCS)Nc1nc(-c2ccccc2)cs1	> 20 µM	7.6 µM	–	–	–	–	–	–	–	–	–	–	–	0.048 µM	–
COC(C(=O)SCCCCCCC(=O)Nc1nc(-c2ccccc2)cs1)c1ccccc1 (stereo unspecified)	> 20 µM	11 µM	–	–	–	–	–	–	–	–	–	–	–	–	–
C[C@H](Cc1ccccc1)C(=O)SCCCCCCC(=O)Nc1nc(-c2ccccc2)cs1	3.1 µM	3.2 µM	–	–	–	–	9.9 µM	–	–	0.75 µM	–	–	–	–	–
CC(Cc1ccccc1)C(=O)SCCCCCCC(=O)Nc1nc(-c2ccccc2)cs1 (stereo unspecified)	1.9 µM	1.5 µM	100%	4.3 µM	1.8 µM	99%	3.2 µM	2.6 µM	100%	1.2 µM	100%	3 µM	99%	> 100 µM	–
CC(C(=O)SCCCCCCC(=O)Nc1nc(-c2ccccc2)cs1)c1ccccc1 (stereo unspecified)	> 20 µM	3.2 µM	–	> 100 µM	86 µM	–	37 µM	26 µM	–	23 µM	–	33 µM	–	–	27 µM

Reference: ChEMBL document CHEMBL1137591, “Identification of a potent and stable antiproliferative agent by the prodrug formation of a thiolate histone deacetylase inhibitor” (Bioorg Med Chem Lett, 2007)
